# Source: PubChem BioAssay (The Scripps Research Institute Molecular Screening Center)
# DAGLB inhibitor – DAGLB lipase inhibitors, primary screen, biochemical, fluorescence, HTS | inhibition, % at 5.17 µM | actives 0.059% (n = 340,000) | Diacylglycerol lipase-beta (Homo sapiens), Q8NCG7 | HEK293T DAGLB membrane lysate, EnzChek fluorogenic substrate; in the data active = inhibition above about 34%;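 also: 0% = enzyme with vehicle and 100% = wells lacking enzyme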
# HTRA1 inh – HTRA1 serine protease inhibitors, primary screen, biochemical, fluorescence polarization, HTS; AID 504803, 2011; actives 0.5% (n = 340,000); recombinant HTRA1, FP-rhodamine activity-based probe; Q92743; inhibition, % at 5.96 µM; in the data active = inhibition above about 36%;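 also: 0% = enzyme with DMSO and 100% = wells lacking enzyme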
# PRMT1 inh – PRMT1 methyltransferase inhibitors, primary screen, biochemical, fluorescence polarization. Protein arginine N-methyltransferase 1 (Homo sapiens), Q99873. recombinant PRMT1, activity-based probe fluorescence polarization. inhibition, % at 2.79 µM. actives 1.3% (n = 370,000). AID 652257, 2013;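 active = inhibition above about 21% made by adding two undisclosed values, limit read from the data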
# Target sequence (Q99873 whole entry, looked up): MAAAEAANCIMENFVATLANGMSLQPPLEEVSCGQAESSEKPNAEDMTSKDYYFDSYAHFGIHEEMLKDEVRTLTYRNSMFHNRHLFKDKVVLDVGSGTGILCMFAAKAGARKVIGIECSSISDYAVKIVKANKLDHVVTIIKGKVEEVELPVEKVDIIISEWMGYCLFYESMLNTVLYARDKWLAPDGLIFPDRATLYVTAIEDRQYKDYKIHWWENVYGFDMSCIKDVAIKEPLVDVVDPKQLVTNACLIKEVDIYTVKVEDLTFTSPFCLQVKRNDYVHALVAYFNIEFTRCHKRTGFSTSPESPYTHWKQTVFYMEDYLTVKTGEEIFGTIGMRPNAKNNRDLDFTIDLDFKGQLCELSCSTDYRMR
# LEDGF integ inh – blockers of LEDGF/p75-dependent integrase strand transfer – biochemical, TR-FRET, high throughput, primary screen | HIV-1 integrase (with human LEDGF/p75) | TR-FRET IN-LEDGF/p75 DNA integration, Eu/Cy5 | inhibition, % at 3.7 µM | actives 0.64% (n = 370,000);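 active = inhibition above the screen-wide mean plus 3 SD, cut at about 13% in these data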;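 also: signal is the Cy5 over europium emission ratio at 671 and 618 nm; 0% = plate median of compound wells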
# rCAG RNA binder – binders of r(CAG) RNA repeats, primary screen, biochemical, fluorescence | r(CAG) RNA repeat, TO-PRO-1 dye displacement fluorescence | inhibition, % at 3 µM | actives 1.3% (n = 370,000) | AID 651821, 2012;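 active = inhibition above the plate cutoff, the mean of all test compounds on that plate plus 3 SD, cut at about 35% in these data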;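 also: 0% = DMSO alone and 100% = 100 µM mitoxantrone as full dye displacement; higher means more dye released from RNA so lower well fluorescence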
# mABHD4 FP – ABHD4 inhibitors, primary screen, biochemical, fluorescence polarization, mouse | (Lyso)-N-acylphosphatidylethanolamine lipase (Mus musculus), Q8VD66 | purified mABHD4, FP-Rh probe fluorescence polarization | inhibition, % at 8.92 µM | actives 0.54% (n = 370,000) | AID 720543, 2013;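 active = inhibition exceeding the mean over every tested compound plus 3 SD, cut at about 30% in these data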;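 also: 0% = plate median of compound wells and 100% = S159A mutant with DMSO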
#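 Assay system: mABHD4 protein; medium: HEPES pH 7.0, NaCl, Pluronic buffer; dosing: 8.92 µM, single dose; schedule: 45 min + 60 min at 25 °C; signal: FP readout, ex 525 nm / em 598 nm; read-out: normalized percent inhibition of probe labeling; repeats: single replicate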
# HTRA1 inh conf – HTRA1 protease inhibitors, retest, confirmation, biochemical, fluorescence polarization. recombinant HTRA1, FP-rhodamine activity-based probe. AID 540248, 2011. actives 66% (n = 1,600). shares compounds with HTRA1 inh. inhibition, % at 5.96 µM;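 active = mean inhibition over three repeats above a set limit taken from the earlier primary screen, cut at about 37% in these data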;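 also: 0% = HTRA1 with DMSO and 100% = wells lacking HTRA1; inhibitors block probe binding so polarization drops and inhibition rises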
# rCAG binder conf – small molecules binding CAG repeat RNA – biochemical, fluorescence, confirmation | shares compounds with rCAG RNA binder | r(CAG) RNA repeat, TO-PRO-1 dye displacement fluorescence | inhibition, % at 3 µM | actives 70% (n = 4,300) | AID 652065, 2013;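 active = inhibition above a per-plate cutoff, the mean inhibition of sample wells plus 3 SD, cut at about 35% in these data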;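 also: loss of TO-PRO-1 fluorescence as compound displaces dye from 1x1 AA loop RNA; 0% = DMSO only wells and 100% = 100 µM mitoxantrone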
# DNA CAG counter – displacement of TO-PRO-1 from CAG DNA duplex, counter-screen for rCAG RNA repeat binder project, biochemical, fluorescence, TO-PRO-1 dye, d(CAG) DNA oligo. shares compounds with rCAG RNA binder. d(CAG) DNA oligo TO-PRO-1 dye displacement. inhibition, % at 3 µM. actives 94% (n = 4,300);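 active = inhibition above its plate's cutoff, the mean test-well inhibition plus 3 SD, cut at about 4.8% in these data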;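 also: 0% = DNA dye mix with DMSO and 100% = 100 µM mitoxantrone; hits displace the dye from DNA and so lower well fluorescence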
# PRMT1 inh conf – PRMT1 methyltransferase inhibitors, confirmation, biochemical, fluorescence polarization, triplicate. shares compounds with PRMT1 inh. recombinant His-PRMT1, activity-based probe fluorescence polarization. AID 687036, 2013. actives 42% (n = 3,300). inhibition, % at 2.79 µM;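 active = mean inhibition across replicates above the hit cutoff derived for the earlier primary screen, cut at about 22% in these data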
# mABHD4 conf – ABHD4 inhibitors, retest, confirmation, biochemical, fluorescence polarization, mouse; purified mABHD4, FP-Rh probe fluorescence polarization; actives 55% (n = 1,800); inhibition, % at 8.92 µM; shares compounds with mABHD4 FP;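 active = mean inhibition across replicates above the hit cutoff set in the primary screen, cut at about 30% in these data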;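 also: 0% = wild-type ABHD4 with DMSO and 100% = catalytically dead S159A mutant with DMSO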
# Active calls of the source: *; i = inactive; nt = no result given. Only some compounds are listed: those with a hit (about 3.2% of all), similar ones and a draw of the others.
SMILES,DAGLB inhibitor,HTRA1 inh,PRMT1 inh,LEDGF integ inh,rCAG RNA binder,mABHD4 FP,HTRA1 inh conf,mABHD4 conf,others
O=C(/C=C/c1ccccc1)c1cc(Br)ccc(=O)c1O,25,58*,34*,8,51*,37*,65*,29,rCAG binder conf=41*;DNA CAG counter=17*;PRMT1 inh conf=28*
NC(=O)C1(Nc2ccc(-c3ccc(Cl)cc3)cc2)CCCC1,4,12,8,6,4,-9,nt,nt,
O=C(NCc1cccnc1)c1ccc(S(=O)(=O)N2CCCCCC2)cc1,-2,2,-3,2,-4,3,nt,nt,
COc1ccc(Br)cc1CNc1ccc(O)cc1,6,74*,17,11,18,65*,10,30*,
O=C1c2ccccc2-c2onc3c(N4CCN(CCO)CC4)cc(N4CCN(C(=O)c5ccco5)CC4)c1c23,20,67*,15,-10,7,35*,72*,43*,
COc1ccc2ccccc2c1C(O)c1nccn1C (stereo unspecified),-15,39*,85*,-2,-278,40*,25,88*,
C=CCn1c(SCC(=O)c2ccc(O)c(O)c2)nnc1-c1ccccc1OC,7,59*,10,-6,13,29*,49*,10,
Cc1c(CCCC(=O)O)sc(N)c1C(=O)c1cccc(C(F)(F)F)c1,3,10,31*,3,47*,25,nt,nt,rCAG binder conf=27;DNA CAG counter=5.0*;PRMT1 inh conf=11
Cc1cc(S(=O)(=O)Nc2ccc(C(=O)NCCCn3ccnc3)cc2)ccc1F,-3,-3,2,-4,-3,-3,nt,nt,
O=c1oc(-c2ccc(O)c(O)c2)cc2cc(O)cc(O)c12,5,56*,4,0,16,51*,124*,36*,
O=c1ccc2c(-c3ccccc3)c3ccc(O)cc3oc-2c1,i,60*,90*,5,i,43*,61*,81*,
Cc1ccc(-c2nnc(SCC(=O)N/N=C/c3ccccc3C(=O)O)n2C2CCCCC2)cc1,2,-6,-1,5,22,2,nt,nt,
CCOC(=O)N1CCC(=NNC(=O)c2cc3ccccc3cc2O)CC1,-1,43*,3,3,37*,23,15,nt,rCAG binder conf=15;DNA CAG counter=11*
CC1(C)C(C(=O)OCC(Cl)(Cl)Cl)N2C(=O)C(NC(=O)Cc3ccccc3)C2S1=O (stereo unspecified),-1,2,14,-2,-4,8,nt,nt,
COCCOC(=O)C1=C(C)NC(=O)NC1c1ccc(-c2cc(Cl)ccc2Cl)o1 (stereo unspecified),nt,nt,2,0,-5,-4,nt,nt,
Cc1ccc2sc(NNC(=O)c3cc(-c4cccs4)nc4ccccc34)nc2c1C,nt,nt,0,-2,19,8,nt,nt,
